Test results taken from ChEMBL document CHEMBL4689842, “EUbOPEN Chemogenomics Library wave 1” (2021).

Columns and labels:
Type in all cases: toxicity, cell-based
U2OS [1] = experiment: Incucyte cell viability with U2OS; settings: human, 10 µM, compound concentration 10 uM; note: filed as whole numbers so only -1 and 0 and 1 occur
HEK-293T = experiment: Incucyte cell viability with HEK293T; settings: human, 10 µM, compound concentration 10 uM; note: filed as whole numbers so only -1 and 0 and 1 occur
U2OS [2] = experiment: Multiplex assay against U2OS; settings: human
Outline: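 Live cells carried four stains from seeding: Hoechst33342, BioTracker Green Microtubule Cytoskeleton Dye, MitoTracker Red and Annexin V Alexa Fluor 680. They were imaged on a CQ1 microscope at 37°C and 5% CO2 after compound addition. Using CellPathfinder machine-learning gating, cells were split into Hoechst high-intensity objects or normal cells, normal cells into healthy, pyknosed or fragmented nuclei, and pyknosed cells into mitotic or apoptotic; tubulin, mitochondrial-mass and membrane-permeability phenotypes are per cents of healthy-nucleus cells.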

[3] = 6 h, replicate number 1, timepoint 6 hours
[4] = 12 h, replicate number 1, timepoint 12 hours
[5] = 18 h, replicate number 1, timepoint 18 hours
[6] = 24 h, replicate number 1, timepoint 24 hours
[7] = 12 h, 1 µM, compound concentration 1 uM, replicate 1
[8] = 12 h, 1 µM, compound concentration 1 uM, replicate 2
[9] = 12 h, 10 µM, compound concentration 10 uM, replicate 1
[10] = 12 h, 10 µM, compound concentration 10 uM, replicate 2
[11] = 24 h, 1 µM, compound concentration 1 uM, replicate 1
[12] = 24 h, 1 µM, compound concentration 1 uM, replicate 2
[13] = 24 h, 10 µM, compound concentration 10 uM, replicate 1
[14] = 24 h, 10 µM, compound concentration 10 uM, replicate 2
[15] = 48 h, 1 µM, compound concentration 1 uM, replicate 1
[16] = 48 h, 1 µM, compound concentration 1 uM, replicate 2
[17] = 48 h, 10 µM, compound concentration 10 uM, replicate 1
[18] = 48 h, 10 µM, compound concentration 10 uM, replicate 2

Structure (SMILES): CC(C)[C@H](CO)Nc1nc(Nc2cccc(Cl)c2)c2ncn(C(C)C)c2n1 [PURVALANOLA]
- Growth Rate (U2OS [1]; [3]): 0
- Growth Rate (U2OS [1]; [4]): 0
- Growth Rate (U2OS [1]; [5]): 0
- Growth Rate (U2OS [1]; [6]): 0
- Growth Rate (HEK-293T; [3]): 0
- Growth Rate (HEK-293T; [4]): 0
- Growth Rate (HEK-293T; [5]): 0
- Growth Rate (HEK-293T; [6]): 0
- Population Apoptotic (%) (U2OS [2]; [7]): 58%
- Population Fragmented Nuclei (%) (U2OS [2]; [7]): 13%
- Population Healthy Nuclei (%) (U2OS [2]; [7]): 76%
- Population Hoechst High Intensity Objects (%) (U2OS [2]; [7]): 12%
- Population Membrane Permeable-Phenotype (%) (U2OS [2]; [7]): 1%
- Population Mitochondria Different-Phenotype (%) (U2OS [2]; [7]): 15%
- Population Mitotic Cells (%) (U2OS [2]; [7]): 41%
- Population Normal (%) (U2OS [2]; [7]): 87%
- Population Pyknosed Nuclei (%) (U2OS [2]; [7]): 10%
- Population Tubulin-Different-Phenotype (%) (U2OS [2]; [7]): 12%
- Total Cell Count (U2OS [2]; [7]): 212
- Population Apoptotic (%) (U2OS [2]; [8]): 50%
- Population Fragmented Nuclei (%) (U2OS [2]; [8]): 8%
- Population Healthy Nuclei (%) (U2OS [2]; [8]): 88%
- Population Hoechst High Intensity Objects (%) (U2OS [2]; [8]): 10%
- Population Membrane Permeable-Phenotype (%) (U2OS [2]; [8]): 7%
- Population Mitochondria Different-Phenotype (%) (U2OS [2]; [8]): 21%
- Population Mitotic Cells (%) (U2OS [2]; [8]): 50%
- Population Normal (%) (U2OS [2]; [8]): 89%
- Population Pyknosed Nuclei (%) (U2OS [2]; [8]): 3%
- Population Tubulin-Different-Phenotype (%) (U2OS [2]; [8]): 15%
- Total Cell Count (U2OS [2]; [8]): 111
- Population Apoptotic (%) (U2OS [2]; [9]): 68%
- Population Fragmented Nuclei (%) (U2OS [2]; [9]): 23%
- Population Healthy Nuclei (%) (U2OS [2]; [9]): 55%
- Population Hoechst High Intensity Objects (%) (U2OS [2]; [9]): 13%
- Population Membrane Permeable-Phenotype (%) (U2OS [2]; [9]): 39%
- Population Mitochondria Different-Phenotype (%) (U2OS [2]; [9]): 96%
- Population Mitotic Cells (%) (U2OS [2]; [9]): 32%
- Population Normal (%) (U2OS [2]; [9]): 86%
- Population Pyknosed Nuclei (%) (U2OS [2]; [9]): 21%
- Population Tubulin-Different-Phenotype (%) (U2OS [2]; [9]): 100%
- Total Cell Count (U2OS [2]; [9]): 129
- Population Apoptotic (%) (U2OS [2]; [10]): 83%
- Population Fragmented Nuclei (%) (U2OS [2]; [10]): 13%
- Population Healthy Nuclei (%) (U2OS [2]; [10]): 79%
- Population Hoechst High Intensity Objects (%) (U2OS [2]; [10]): 7%
- Population Membrane Permeable-Phenotype (%) (U2OS [2]; [10]): 23%
- Population Mitochondria Different-Phenotype (%) (U2OS [2]; [10]): 95%
- Population Mitotic Cells (%) (U2OS [2]; [10]): 16%
- Population Normal (%) (U2OS [2]; [10]): 92%
- Population Pyknosed Nuclei (%) (U2OS [2]; [10]): 6%
- Population Tubulin-Different-Phenotype (%) (U2OS [2]; [10]): 98%
- Total Cell Count (U2OS [2]; [10]): 66
- Population Apoptotic (%) (U2OS [2]; [11]): 36%
- Population Fragmented Nuclei (%) (U2OS [2]; [11]): 10%
- Population Healthy Nuclei (%) (U2OS [2]; [11]): 80%
- Population Hoechst High Intensity Objects (%) (U2OS [2]; [11]): 5%
- Population Membrane Permeable-Phenotype (%) (U2OS [2]; [11]): 3%
- Population Mitochondria Different-Phenotype (%) (U2OS [2]; [11]): 7%
- Population Mitotic Cells (%) (U2OS [2]; [11]): 63%
- Population Normal (%) (U2OS [2]; [11]): 94%
- Population Tubulin-Different-Phenotype (%) (U2OS [2]; [11]): 6%
- Total Cell Count (U2OS [2]; [11]): 221
- Population Apoptotic (%) (U2OS [2]; [12]): 60%
- Population Fragmented Nuclei (%) (U2OS [2]; [12]): 8%
- Population Healthy Nuclei (%) (U2OS [2]; [12]): 83%
- Population Hoechst High Intensity Objects (%) (U2OS [2]; [12]): 6%
- Population Membrane Permeable-Phenotype (%) (U2OS [2]; [12]): 5%
- Population Mitochondria Different-Phenotype (%) (U2OS [2]; [12]): 23%
- Population Mitotic Cells (%) (U2OS [2]; [12]): 40%
- Population Normal (%) (U2OS [2]; [12]): 93%
- Population Pyknosed Nuclei (%) (U2OS [2]; [12]): 8%
- Population Tubulin-Different-Phenotype (%) (U2OS [2]; [12]): 9%
- Total Cell Count (U2OS [2]; [12]): 157
- Population Apoptotic (%) (U2OS [2]; [13]): 67%
- Population Fragmented Nuclei (%) (U2OS [2]; [13]): 27%
- Population Healthy Nuclei (%) (U2OS [2]; [13]): 48%
- Population Hoechst High Intensity Objects (%) (U2OS [2]; [13]): 16%
- Population Membrane Permeable-Phenotype (%) (U2OS [2]; [13]): 55%
- Population Mitochondria Different-Phenotype (%) (U2OS [2]; [13]): 100%
- Population Mitotic Cells (%) (U2OS [2]; [13]): 32%
- Population Normal (%) (U2OS [2]; [13]): 83%
- Population Pyknosed Nuclei (%) (U2OS [2]; [13]): 24%
- Population Tubulin-Different-Phenotype (%) (U2OS [2]; [13]): 100%
- Total Cell Count (U2OS [2]; [13]): 133
- Population Apoptotic (%) (U2OS [2]; [14]): 80%
- Population Fragmented Nuclei (%) (U2OS [2]; [14]): 16%
- Population Healthy Nuclei (%) (U2OS [2]; [14]): 65%
- Population Hoechst High Intensity Objects (%) (U2OS [2]; [14]): 8%
- Population Membrane Permeable-Phenotype (%) (U2OS [2]; [14]): 50%
- Population Mitotic Cells (%) (U2OS [2]; [14]): 20%
- Population Normal (%) (U2OS [2]; [14]): 91%
- Population Pyknosed Nuclei (%) (U2OS [2]; [14]): 17%
- Total Cell Count (U2OS [2]; [14]): 66
- Population Fragmented Nuclei (%) (U2OS [2]; [15]): 12%
- Population Healthy Nuclei (%) (U2OS [2]; [15]): 82%
- Population Hoechst High Intensity Objects (%) (U2OS [2]; [15]): 4%
- Population Membrane Permeable-Phenotype (%) (U2OS [2]; [15]): 4%
- Population Mitochondria Different-Phenotype (%) (U2OS [2]; [15]): 14%
- Population Normal (%) (U2OS [2]; [15]): 95%
- Population Pyknosed Nuclei (%) (U2OS [2]; [15]): 5%
- Population Tubulin-Different-Phenotype (%) (U2OS [2]; [15]): 7%
- Total Cell Count (U2OS [2]; [15]): 219
- Population Apoptotic (%) (U2OS [2]; [16]): 60%
- Population Fragmented Nuclei (%) (U2OS [2]; [16]): 4%
- Population Healthy Nuclei (%) (U2OS [2]; [16]): 84%
- Population Hoechst High Intensity Objects (%) (U2OS [2]; [16]): 5%
- Population Membrane Permeable-Phenotype (%) (U2OS [2]; [16]): 6%
- Population Mitochondria Different-Phenotype (%) (U2OS [2]; [16]): 25%
- Population Mitotic Cells (%) (U2OS [2]; [16]): 40%
- Population Normal (%) (U2OS [2]; [16]): 94%
- Population Pyknosed Nuclei (%) (U2OS [2]; [16]): 11%
- Population Tubulin-Different-Phenotype (%) (U2OS [2]; [16]): 10%
- Total Cell Count (U2OS [2]; [16]): 168
- Population Apoptotic (%) (U2OS [2]; [17]): 77%
- Population Fragmented Nuclei (%) (U2OS [2]; [17]): 33%
- Population Healthy Nuclei (%) (U2OS [2]; [17]): 17%
- Population Hoechst High Intensity Objects (%) (U2OS [2]; [17]): 23%
- Population Membrane Permeable-Phenotype (%) (U2OS [2]; [17]): 64%
- Population Mitochondria Different-Phenotype (%) (U2OS [2]; [17]): 94%
- Population Mitotic Cells (%) (U2OS [2]; [17]): 22%
- Population Normal (%) (U2OS [2]; [17]): 76%
- Population Pyknosed Nuclei (%) (U2OS [2]; [17]): 49%
- Population Tubulin-Different-Phenotype (%) (U2OS [2]; [17]): 100%
- Total Cell Count (U2OS [2]; [17]): 189
- Population Apoptotic (%) (U2OS [2]; [18]): 100%
- Population Fragmented Nuclei (%) (U2OS [2]; [18]): 16%
- Population Healthy Nuclei (%) (U2OS [2]; [18]): 62%
- Population Hoechst High Intensity Objects (%) (U2OS [2]; [18]): 18%
- Population Membrane Permeable-Phenotype (%) (U2OS [2]; [18]): 58%
- Population Mitochondria Different-Phenotype (%) (U2OS [2]; [18]): 87%
- Population Mitotic Cells (%) (U2OS [2]; [18]): 0%
- Population Normal (%) (U2OS [2]; [18]): 81%
- Population Pyknosed Nuclei (%) (U2OS [2]; [18]): 20%
- Population Tubulin-Different-Phenotype (%) (U2OS [2]; [18]): 93%
- Total Cell Count (U2OS [2]; [18]): 94
